95 compounds from PubChem BioAssay AID449763 (Sanford-Burnham Center for Chemical Genomics, 2010) can be followed below.

The campaign covered roughly 330,000 compounds. About 1,100 (0.33%) were called active. The sample holds actives, similar compounds and a random draw of the others, so the mix is not that of the screen. Values without a mark were called inactive.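 How the source made its calls: active means at 10 µM dose, activation of 40% or more, normalized to positive control; inactive means the rest.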

The assay can be described thus: PERK-eIF2a-CHOP pathway stimulators – cell-based, CHO-CHOP luciferase reporter, luminescence, uHTS, primary screen (AID 449763).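 Further: 100% = tunicamycin at 10 µg/mL and 0% = DMSO alone.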 The conditions noted are these: UPR activation, at 10 µM, active compounds read high, percent of tunicamycin response over DMSO baseline. The essentials:
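assay system = CHO CHOP reporter cells | amount = 500 CHO-CHOP cells per well | buffer or medium = F12 with 10% FBS | incubation = 16-18 h cell attachment, then 6 h compound exposure, 37 °C | detection = luminescence read with Steady-Glo | read-out = percent activation relative to tunicamycin control | controls = tunicamycin high control, DMSO low control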
A general note: A reporter such as luciferase makes a cellular process visible.
For `CCOc1cc(/C=N/NC(=O)c2ccc(CSc3nncn3C)cc2)ccc1OCC(=O)N1CCOCC1`, the activation is 0.857%.

As for `CCCC(c1nnnn1C(C)(C)C)N1CCN(Cc2ccccc2)CC1` (stereo not given), the activation was -1.39%. Consider `Cc1ccc(NC(=O)C(=O)NCc2ccc(/C=N/NC(=O)c3c(C)nc4cc(C)ccn34)o2)cc1`, for which the activation was 4.97%. Next, `O=C(CSc1cccc2cccnc12)N/N=C/c1cccnc1`: 227% (active); `Cc1ccc(Nc2nc(N)nc(CSc3nnc(C)s3)n2)cc1`: 4.12%. As to `Cc1c(NC(=O)CSc2cccc3cccnc23)c(=O)n(-c2ccccc2)n1C`, the activation was 163% (active). In the case of `CC(C)CNS(=O)(=O)c1ccc(CCC(=O)NCc2ccc(Cl)cc2)cc1`, the activation is 0.956%. On to `Cc1cc2nc3n(c2cc1C)CC1CC(C(=O)NCCC(C)C)N(C)C31` (stereo not given), for which the activation was -0.707%. Regarding `O=C(CCC(=O)n1ncc2ccccc21)NCc1ccccc1Cl`, the activation was -0.158%.

Consider `CN(C)Cc1c(C#N)c2ccccc2n1C`, for which the activation is -0.172%.

Regarding `O=S(=O)(Nc1nccs1)c1ccc2c(c1)OCCO2`, the activation was -1.47%. As for `COc1ccc(OC)c(NC(=O)CSc2nc(-c3ccccc3)cc(=O)[nH]2)c1`, the activation was 4.07%. On to `COc1ccc(NC(=O)C(CC(C)C)NC(=O)C2CCC(C)CC2)cc1` (stereo not given), for which the activation was 0.903%.

For `CC1CCCC(NC(=O)c2cccc(N3CCCC3=O)c2)C1C` (stereo not given), the activation was 3.2%. The same measure for `COc1ccc(C(=O)N2CCC(C(=O)Nc3ccc(C)cc3)CC2)cc1`: -0.572%; for `O=C(CN1C(=O)c2cccnc2Oc2ccc(Cl)cc21)Nc1ccc(F)cc1`: 1.1%. As to `O=C(/C=C/c1cccs1)c1cc(Cl)ccc1OC(=O)N1CCOCC1`, the activation is 2.72%.

In the case of `CC1(C(=O)N/N=C/c2cc3c(cc2Br)OCO3)CC1(Br)Br` (stereo not given), the activation is 1.01%. For the compound `O=C(Nc1ccc(OC(F)(F)F)cc1)c1ccc2c(c1)no[n+]2[O-]`, the activation is 61% (active). Take `O=C(/C=C/c1ccc([N+](=O)[O-])o1)NNC(=O)c1ccc(F)cc1`: the activation was 129% (active). Regarding `CC1(C)CCSC(/C=C/c2ccccc2)=N1`, the activation is 57.7% (active).

Consider `C/C(=N\NC(=O)c1cccc(N2CCCC2=O)c1)c1ccc(N)cc1`, for which the activation was 1.34%. In the case of `CCc1ccc(CNC(=O)C2CCCN(c3nc4ccccc4o3)C2)cc1` (stereo not given), the activation was -2.13%. In the case of `COc1c(C)cc(C(=O)C2CCCN(S(=O)(=O)c3c(C)noc3C)C2)cc1C` (stereo not given), the activation was 3.35%. Next, `O=C(Cc1ccccc1)NC(=S)Nc1ccc(N2CCCCC2)cc1`: 0.603%; `CCOc1ccccc1C1CC(c2cccc(NS(C)(=O)=O)c2)=NN1C(=O)c1ccccc1` (stereo not given): 1.22%; `CCCC(=O)Nc1ccc(C(=O)N/N=C/c2ccc[nH]2)cc1`: -0.0357%. Consider `CCCCCCC(=O)N(O)C1CC(=O)N(c2ccccc2)C1=O` (stereo not given), for which the activation is 1.5%. The same measure for `Cc1cc(C(=O)CCl)c(C)n1CC1COc2ccccc2O1` (stereo not given): 174% (active); for `Cc1ccc(C(C[N+](=O)[O-])c2c(C)cc3ccccn23)cc1` (stereo not given): -0.989%; for `CC(C)=CCC/C(C)=C/C(=O)O`: 0.467%. For `Cc1cccc(Nc2nc3c(S(=O)(=O)c4ccccc4)nnn3c3ccccc23)c1C`, the activation is 145% (active).

`COc1ccc(S(=O)(=O)NC(C)C(=O)N2CCCCCC2)cc1` (stereo not given): the activation is -2.32%. In the case of `COCCOC(=O)c1c(C)oc2cc(Br)c(OCC(N)=O)cc12`, the activation was 0.018%.

`C=Cn1c(C(=O)O)ccc1-c1ccc(OC)cc1`: the activation was -1.21%. As to `CN1CCC(=NNC(=O)c2ccc(N(Cc3ccc(Cl)cc3)S(C)(=O)=O)cc2)CC1`, the activation was 0.73%. For `Cc1ccc(CS(=O)(=O)c2ncc(Cl)c(C(=O)Nc3nnc(C)s3)n2)cc1`, the activation is 26.4%. Consider `CC1CCCCC1NC(=O)CSc1nnc(-c2ccncc2)n1CCCN(C)C` (stereo not given), for which the activation is -1.77%. Regarding `NC(=O)C1CCN(C(=O)COc2ccc3c4c(c(=O)oc3c2)CCC4)CC1`, the activation was 1.77%. Consider `Cc1cccc(C)c1NC(=O)CN(C)C(=O)CCC(=O)c1ccccc1`, for which the activation is 0.683%. For the compound `Cc1c(NC(=O)CSc2nnnn2-c2ccc(C(=O)O)cc2)c(=O)n(-c2ccccc2)n1C`, the activation was -0.108%. Next, `CCN(C(=O)COC(=O)/C=C/c1nc2ccccc2s1)C1CCS(=O)(=O)C1` (stereo not given): 0.0282%. Next, `O=C(Nc1ccc(-n2ccnc2P(=O)(O)c2ccccc2)cc1)c1ccccc1Br`: -1.3%. `COc1ccc(NC2CC(=O)N(C)C2=O)cc1` (stereo not given): the activation is -2.21%. The same measure for `Cc1cccc(NC(=O)CSC(N)=O)c1C`: -0.357%; for `CC(=O)Nc1ccc(Nc2nc3c(S(=O)(=O)c4ccc(C)c(C)c4)nnn3c3ccccc23)cc1`: 0.65%; for `Cc1ccc(Oc2cnn(-c3ccccc3)c(=O)c2Br)cc1`: 2.08%. With `CCC(O)CNc1nc(-n2nc(C)cc2C)nc2sc3c(c12)CC(C)(C)OC3` (stereo not given), the activation was -0.387%.

For `O=C(CSc1nc2ncccc2[nH]1)Nc1ccc2c(c1)OCCO2`, the activation was 0.487%.

Take `CNC(=O)c1sc(NCc2ccccc2OC)nc1C`: the activation was -3.17%. The same measure for `COC(=O)c1ccc(C(=O)Nc2cc(Cl)ccc2Cl)cc1NC(=O)c1ccccc1C`: 49.7% (active). For `CCOc1ccc2nc(Cl)c(C3CC(c4ccccc4)=NN3C(=O)c3cccs3)cc2c1` (stereo not given), the activation was 85.3% (active). With `CC(C)(C)Nc1nc(-c2ccccn2)nc2ccccc12`, the activation was 61.4% (active). Regarding `Nc1ccccc1SC(C[N+](=O)[O-])c1ccccc1` (stereo not given), the activation is 181% (active). The same measure for `O=C(NCc1ccc(Cl)cc1)c1cc(=O)nc2sc(-c3ccccc3)nn12`: -2.04%; for `CCN(Cc1ccccc1)C(=O)CCS(=O)(=O)c1ccc2c(c1)oc(=O)n2C`: -2.75%. For `COc1ccc(CCNC(=O)CCc2ccccc2O)cc1OC`, the activation was -0.118%. Take `O=C1/C(=C/c2ccc(F)cc2)SC(=S)N1NS(=O)(=O)c1ccccc1`: the activation is 0.174%. In the case of `COc1ccc(C(=O)NCC2CCCN2S(=O)(=O)c2cccs2)cc1OC` (stereo not given), the activation is 11.9%.

As for `O=C1CC(c2ccccc2)CC(O)=C1C=NCCN1CCOCC1` (stereo not given), the activation was -2.31%. As for `COC(=O)c1sccc1NN1C(=O)c2ccccc2C1=O`, the activation was -0.357%. Turning to `CCN(C(=O)CSc1ncnc2sccc12)c1c(N)n(Cc2ccccc2)c(=O)[nH]c1=O`, the activation was -3.54%. As for `CCc1ccc2c(c1)C1(NN=C(c3ccccc3)S1)C(=O)N2` (stereo not given), the activation was 135% (active).

Take `COc1ccc2c(c1OC)C(=O)OC2Nc1nc(-c2ccccc2)cs1` (stereo not given): the activation was 41.7% (active). For `O=C(CN1CCN(S(=O)(=O)c2cc(Cl)ccc2Cl)CC1)c1ccc(O)c(O)c1`, the activation was 95.7% (active).

Turning to `Oc1cc2c(cc1O)CN(C(=S)NCCc1ccc(Cl)cc1)CCC2`, the activation is 58.3% (active). On to `CN(C)CCCn1c(SCc2ccc(Cl)cc2)nnc1-c1ccncc1`, for which the activation is 139% (active). The same measure for `O=S(=O)(NCCc1ccc(F)cc1)c1cccc2cccnc12`: 0.907%. As to `C(=N/Nc1cc(N2CCOCC2)nc(N2CCOCC2)n1)/c1ccccc1`, the activation was 4.25%. As to `Cc1ccc2oc(=O)c3cnn(CC(=O)N(Cc4ccco4)C4CCCCC4)c3c2c1`, the activation is 0.347%. For the compound `CC(=O)c1sc(N/N=C\c2ccc(C)cc2)nc1C`, the activation is 5.8%. The same measure for `COc1cc(CC(=O)Nc2nc(-c3ccc(F)c(F)c3)cs2)cc(OC)c1OC`: 6.97%. The same measure for `CS(=O)(=O)N(Cc1ccccc1)c1ccc(C(=O)NN=C2CCCCCC2)cc1`: 43.7% (active); for `COc1cccc(/C=N/NC(=O)CNC(=O)c2ccc(S(=O)(=O)N3CCOCC3)cc2)c1OC`: 3.45%. The same measure for `COc1cc(NC(=O)c2[nH]cnc2C(N)=O)cc(C(=O)Nc2cccc(C(F)(F)F)c2)c1`: 12.8%; for `CCOC(=O)CN(C(=O)CN1CCOCC1)c1ccc(Br)cc1`: -1.27%; for `CCCC(=O)N1c2ccc(-c3csc(N)n3)cc2CC1C` (stereo not given): 4.75%. Consider `CCOC(=O)CCc1c(C)c(C#N)c2[nH]c3ccccc3n2c1=O`, for which the activation is -1.06%.

With `Cc1ccc(NC(=O)CCOc2ccccc2)cc1S(=O)(=O)Nc1ccccc1Cl`, the activation is 2.43%. As to `COC(=O)c1cc(CNC(=O)CC(C)c2ccccc2)ccc1OC` (stereo not given), the activation is 2.14%. On to `CN(C)c1ccc(/C=N/Nc2cc(N3CCOCC3)nc(N3CCOCC3)n2)cc1`, for which the activation was -1.02%. In the case of `O=C(COC(=O)CN1C(=O)C2CCCCC2C1=O)Nc1ccc(F)c(F)c1F` (stereo not given), the activation was 1.69%. Turning to `CC(=O)NNC1=Nc2ccccc2N(C)C(C)C1` (stereo not given), the activation was 1.41%. In the case of `CC(=O)/C(=N\Nc1ccc(Cl)cc1Cl)Sc1cccc2cccnc12`, the activation is 184% (active).

For `Fc1ccc2nc(-c3ccccc3)nc(SCc3nnc(-c4ccccc4)o3)c2c1`, the activation is 0.865%.

Take `CCCc1cc(=S)n2c([nH]c3ccccc32)c1C#N`: the activation is 54.1% (active). In the case of `O=C1C=CC(=O)N1c1ccc(N2CCCCC2)cc1`, the activation is 44.6% (active). Consider `O=S(=O)(NCC1CCCO1)c1cnc(Cl)c(Cl)c1` (stereo not given), for which the activation is 4.71%. The same measure for `CCOC(=O)/C=c1\s/c(=C\c2ccc(C#N)cc2)c(=O)n1CC(=O)Nc1cccc(C)c1C`: 75.5% (active); for `CCCCn1nc(C(=O)N2CCc3ccccc32)c2ccccc2c1=O`: -1.34%; for `O=C(c1c(F)cccc1F)N1CCN(S(=O)(=O)c2ccc3c(c2)OCCO3)CC1`: 2.02%. The same measure for `O=C(NC1CCN(Cc2ccccc2)CC1)c1ccc(Oc2cc(Cl)cc(Cl)c2)o1`: 0.679%; for `Cc1onc(C(=O)NN)c1-c1csc(COc2ccccc2)n1`: -0.475%; for `COc1ccc(C(=O)NCC(=O)N/N=C/c2cccnc2)cc1`: 2.52%. Consider `C1=C(N2CCOCC2)/C(=C/c2nc3ccccc3[nH]2)CC1`, for which the activation was -3.2%.
